This is an account of results in ChEMBL document CHEMBL1152220, “Discovery of a highly orally bioavailable c-5-[6-(4-Methanesulfonyloxyphenyl)hexyl]-2-methyl-1,3-dioxane-r-2-carboxylic acid as a potent hypoglycemic and hypolipidemic agent” (Bioorg Med Chem Lett, 2008).

Active and inactive are the calls of the source.

Data set [1] has as its system Mus musculus. Nature of the data set: Reduction of triglyceride level in Swiss albino mouse serum at 10 mg/kg/day, po for 6 days relative to control. Format: functional. The arrangement: scale not given: the % may be the effect or the level left. The method, boiled down: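 Male Swiss albino mice aged 6–8 weeks were dosed orally at 10 mg/kg/day for 6 days. Serum triglyceride is reported as % change relative to vehicle controls, as the mean of n = 6.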

In data set [2] the target is T1, Peroxisome proliferator-activated receptor alpha (Homo sapiens) (UniProt Q07869).
T1 sequence (whole entry): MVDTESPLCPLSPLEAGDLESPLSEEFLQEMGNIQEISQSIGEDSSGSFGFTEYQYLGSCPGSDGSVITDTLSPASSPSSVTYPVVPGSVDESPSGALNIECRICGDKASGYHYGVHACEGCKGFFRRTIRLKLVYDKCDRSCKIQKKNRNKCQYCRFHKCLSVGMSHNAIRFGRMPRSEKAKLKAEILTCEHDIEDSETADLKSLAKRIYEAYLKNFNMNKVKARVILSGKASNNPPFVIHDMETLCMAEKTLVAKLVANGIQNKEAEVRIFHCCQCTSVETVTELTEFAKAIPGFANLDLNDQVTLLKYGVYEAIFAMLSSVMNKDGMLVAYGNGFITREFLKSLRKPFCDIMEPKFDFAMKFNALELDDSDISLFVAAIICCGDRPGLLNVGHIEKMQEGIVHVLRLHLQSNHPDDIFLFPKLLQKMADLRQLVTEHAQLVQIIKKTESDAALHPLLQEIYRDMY
Nature of the data set: Agonist activity at human PPARalpha ligand binding domain expressed in human HepG2 cells co-transfected with PPRE3-TK-luc assessed as induction of beta-galactosidase activity at 10 uM by transactivation assay. It is filed as cell-based. In a few lines:
(§1)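 HepG2 cells were transfected with a pSG5 vector carrying hPPARα or hPPARγ cDNA and cotransfected with PPRE3-TK-luc. Firefly luciferase was measured with a commercial assay, and β-galactosidase was read on an ELISA reader. Activity is expressed as fold induction. Single-point testing was at 10 µM for hPPARα and 0.2 µM for hPPARγ, with EC50 given elsewhere.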

Data set [3] relates to Rattus norvegicus. Put plainly: Hypolipidemic activity in high cholesterol fed Sprague-Dawley rat assessed as reduction of triglyceride level at 3 mg/kg/day for 4 days relative to control. Details: scale not given: the % may be the effect or the level left.
Data set [4] has as its target T2, Peroxisome proliferator-activated receptor gamma (Homo sapiens, UniProt P37231).
T2 sequence (P37231 whole entry): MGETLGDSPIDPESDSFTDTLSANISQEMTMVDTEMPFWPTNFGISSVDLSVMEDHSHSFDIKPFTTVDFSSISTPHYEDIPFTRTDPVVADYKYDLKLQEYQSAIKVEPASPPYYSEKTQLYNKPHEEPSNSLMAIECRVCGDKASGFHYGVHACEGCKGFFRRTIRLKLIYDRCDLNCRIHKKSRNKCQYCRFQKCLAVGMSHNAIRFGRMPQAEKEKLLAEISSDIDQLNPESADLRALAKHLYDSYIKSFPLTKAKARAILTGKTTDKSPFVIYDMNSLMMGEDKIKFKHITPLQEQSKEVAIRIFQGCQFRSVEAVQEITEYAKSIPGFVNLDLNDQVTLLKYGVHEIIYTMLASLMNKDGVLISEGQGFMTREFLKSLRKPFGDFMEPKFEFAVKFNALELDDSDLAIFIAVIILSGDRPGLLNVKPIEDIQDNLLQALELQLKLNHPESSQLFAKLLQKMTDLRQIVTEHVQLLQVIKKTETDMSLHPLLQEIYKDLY
Put plainly: (§2) Agonist activity at human PPARgamma ligand binding domain expressed in human HepG2 cells co-transfected with PPRE3-TK-luc assessed as induction of beta-galactosidase activity by transactivation assay. Format: cell-based. In a few lines: as §1

Data set [5] in a line: Tmax in Wistar rat at 30 mg/kg, po. Format: ADME, organism-based. The arrangement: dose 30 mg/kg, route oral. As to conditions: in vivo.
The subject of data set [6] is Rattus norvegicus. Nature of the data set: Hypolipidemic activity in high cholesterol fed Sprague-Dawley rat assessed as reduction of LDL-C level at 3 mg/kg/day for 4 days relative to control. Details: scale not given: the % may be the effect or the level left.
Data set [7] has as its system Mus musculus. Nature of the data set: Hypoglycemic activity in db/db mouse assessed as reduction of plasma glucose level at 3 mg/kg/day for 6 days relative to control. Format: functional. The arrangement: scale not given: the % may be the effect or the level left. The method, boiled down: (§3)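 Male db/db mice aged 6–8 weeks were dosed daily for 6 days. Plasma glucose and triglycerides were measured, and results are reported as % change relative to vehicle-treated controls.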

Data set [8] in a line: Half life in Wistar rat at 30 mg/kg, po. It is filed as ADME, organism-based. Details: dose 30 mg/kg, route oral. The settings on record: in vivo.
Data set [9] is described as follows: (§4) AUC (0 to infinity) in Wistar rat at 30 mg/kg, po. It is filed as ADME, organism-based, Plasma. The arrangement: time infinity, dose 30 mg/kg, route oral. The settings on record: Wistar, plasma.
Data set [10] has as its target T3, Peroxisome proliferator-activated receptor alpha (Homo sapiens, UniProt Q07869).
T3 sequence (Q07869 whole entry): T1 sequence (whole entry)
Put plainly: Agonist activity at human PPARalpha ligand binding domain expressed in human HepG2 cells co-transfected with PPRE3-TK-luc assessed as induction of beta-galactosidase activity by transactivation assay. Format: cell-based. In a few lines:
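HepG2 cells were transfected with a pSG5 vector carrying hPPARα or hPPARγ cDNA and cotransfected with PPRE3-TK-luc. Firefly luciferase was measured with a commercial assay, and β-galactosidase was read on an ELISA reader. Activity is expressed as fold induction.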

Data set [11] deals with Mus musculus. Nature of the data set: Hypolipidemic activity in db/db mouse assessed as reduction of triglyceride level at 3 mg/kg/day for 6 days relative to control. It is filed as functional. The arrangement: scale not given: the % may be the effect or the level left. In a few lines: as §3
Data set [12] deals with Rattus norvegicus. Nature of the data set: Hypolipidemic activity in high cholesterol fed Sprague-Dawley rat assessed as reduction of total cholesterol level at 3 mg/kg/day for 4 days relative to control. Details: scale not given: the % may be the effect or the level left.
A short description of data set [13]: (§5) Cmax in Wistar rat at 30 mg/kg, po. Format: ADME, organism-based. Details: dose 30 mg/kg, route oral. As to conditions: Wistar, in vivo.
Data set [14] deals with Rattus norvegicus. Put plainly: Hypolipidemic activity in high cholesterol fed Sprague-Dawley rat assessed as effect on HDL-C level at 3 mg/kg/day for 4 days relative to control.
In data set [15] the target is T4, Peroxisome proliferator-activated receptor gamma (Homo sapiens) (UniProt P37231).
T4 sequence (whole entry): T2 sequence (P37231 whole entry)
The description is as §2. Format: cell-based. In a few lines: as §1

Data set [16] deals with Rattus norvegicus. Described as §4. Details: time infinity, dose 30 mg/kg, route oral. Format: ADME, organism-based, Plasma. The settings on record: in vivo.
In data set [17] the test system is Rattus norvegicus. Described as §5. The settings on record: in vivo. Format: ADME, organism-based. The arrangement: dose 30 mg/kg, route oral.

With `C[C@]1(C(=O)O)OC[C@@H](CCCCc2ccc(O)cc2)CO1`, the Activity in the data set with Mus musculus [1] is -15%. For the same compound, in data set [2], the fold change (FC) amounted to 1.2.
Regarding `Cc1cccc(Nc2cc(Cl)nc(SCC(=O)O)n2)c1C`, the fold change (FC) in [2] stood at 3.3.
In the case of `CS(=O)(=O)Oc1ccc(CCCCCC[C@H]2CO[C@@](C)(C(=O)O)OC2)cc1`, the Activity was -63% with Rattus norvegicus [3]; -46% with Rattus norvegicus [6]; -53% in the data set on Mus musculus [7]; -71% in the data set on Mus musculus [1]; -50% in the data set on Mus musculus [11]; -56% in the data set with Rattus norvegicus [12]. The Activity in the data set with Rattus norvegicus [14] worked out at 51%. In addition, the EC50 in data set [4] and in data set [10] was 15 µM in each case. For the same compound, the Tmax (usually the time from dosing to the highest level) in [5] turned out to be 4 h. Further, in data set [8], the half-life (in general, the time needed for the level to fall by half in the phase considered) was 12 h. For the same compound, the AUC(0-inf) (as a rule, total exposure, with the tail of the curve extrapolated) in data set [9] is 1490 µg·h/mL. Besides, the Cmax (usually the maximum level reached in the sampled fluid or tissue) in [13] was 127 µg/mL.
As for `CS(=O)(=O)Oc1ccc(CCCCC[C@H]2CO[C@@](C)(C(=O)O)OC2)cc1`, the outcome in data set [15] was inactive. For the same compound, the Activity in the data set on Mus musculus [1] is listed as -28%. In addition, the EC50 (in general, the concentration at which the effect is half-maximal) in data set [10] was 2.5 µM.
Turning to `CS(=O)(=O)Oc1ccc(CCCC[C@H]2CO[C@@](C)(C(=O)O)OC2)cc1`, the outcome in data set [15] was inactive. Moreover, in the data set on Mus musculus [1], the Activity is -32%. Besides, the EC50 in data set [10] was 20 µM. For the same compound, the fold change (FC) in data set [2] is 3.
Turning to `CSc1ccc(CCCC[C@H]2CO[C@@](C)(C(=O)O)OC2)cc1`, the Activity with Mus musculus [1] is given as -14%. Also, the fold change (FC) in [2] worked out at 4.
Consider `Cc1ccc(-c2nc(CCCC[C@H]3CO[C@@](C)(C(=O)O)OC3)c(C)o2)cc1`, for which the Activity in the data set on Rattus norvegicus [3] is -54%; in the data set on Rattus norvegicus [6] it was -68%; in the data set on Mus musculus [7], -44%; with Mus musculus [1] it was -67%; in the data set with Mus musculus [11] it was -54%; with Rattus norvegicus [12], -49%. Further, in the data set with Rattus norvegicus [14], the Activity came to 88%. In addition, in data set [4], the EC50 was determined as 7 µM. The Tmax in [5] worked out at 0.67 h. In [8], this compound showed a half-life of 1.5 h. In addition, the AUC – broadly, concentration integrated over time – in the data set on Rattus norvegicus [16] was found to be 99 µg·h/mL. For the same compound, the Cmax in the data set with Rattus norvegicus [17] amounted to 41 µg/mL.
`C[S+]([O-])c1ccc(CCCC[C@H]2CO[C@@](C)(C(=O)O)OC2)cc1` (stereo not given in full): the Activity in the data set with Mus musculus [1] is given as -12%. In addition, the fold change (FC) in data set [2] came out at 2.
In the same order, the values of `COc1ccc(CCCC[C@H]2CO[C@@](C)(C(=O)O)OC2)cc1` are -11% and 2.5.
In the same order, the values of `Cc1ccc(CCCC[C@H]2CO[C@@](C)(C(=O)O)OC2)cc1` are -22% and 3.2.
In the same order, the values of `C[C@]1(C(=O)O)OC[C@@H](CCCCc2ccc(Cl)cc2)CO1` are -10% and 2.6.
`C[C@]1(C(=O)O)OC[C@@H](CCCCc2ccc(F)cc2)CO1`: the Activity in the data set with Mus musculus [1] is -9%. The fold change (FC) in [2] came out at 2.3.
For `CS(=O)(=O)c1ccc(CCCC[C@H]2CO[C@@](C)(C(=O)O)OC2)cc1`, the Activity in the data set with Mus musculus [1] is -7%. Moreover, in [2], the fold change (FC) came to 1.
With `CCO[C@@H](Cc1ccc(OCCc2ccc(OS(C)(=O)=O)cc2)cc1)C(=O)O` [TESAGLITAZAR], the Activity in the data set with Rattus norvegicus [3] was -51%; in the data set with Rattus norvegicus [6] it was -31%; in the data set with Mus musculus [7], -54%; with Mus musculus [1], -79%; with Mus musculus [11], -60%; with Rattus norvegicus [12], -59%. In addition, in the data set with Rattus norvegicus [14], the Activity is on record as 18%. In addition, the EC50 in [4] came out at 0.013 µM; in [10], 0.82 µM.
Turning to `C[C@]1(C(=O)O)OC[C@@H](CCCCc2ccc(OCc3ccccc3)cc2)CO1`, the Activity in the data set on Mus musculus [1] is reported as -25%. In addition, in [2], the fold change (FC) was 2.3.
